In the library only some 3.7% were active in any assay of this set; here they are far more common.
TAAR1 antagonist: human TAAR1 antagonists, primary screen, Fluo-8 calcium fluorescence, CHO RD-HGA16 cells; Trace amine-associated receptor 1 (Homo sapiens), Q96RJ0; antagonist; inhibition, % at 3 µM; actives 1.5% (n = 360,000); AID 624466, 2012;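 active means inhibition above a per-plate cutoff, the mean inhibition of test compounds on that plate plus 3 SD, cut at about 49% in these data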;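 further: 0% = DMSO plus EC80 beta-PEA response and 100% = DMSO alone without agonist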
Target sequence (Q96RJ0 whole entry, looked up): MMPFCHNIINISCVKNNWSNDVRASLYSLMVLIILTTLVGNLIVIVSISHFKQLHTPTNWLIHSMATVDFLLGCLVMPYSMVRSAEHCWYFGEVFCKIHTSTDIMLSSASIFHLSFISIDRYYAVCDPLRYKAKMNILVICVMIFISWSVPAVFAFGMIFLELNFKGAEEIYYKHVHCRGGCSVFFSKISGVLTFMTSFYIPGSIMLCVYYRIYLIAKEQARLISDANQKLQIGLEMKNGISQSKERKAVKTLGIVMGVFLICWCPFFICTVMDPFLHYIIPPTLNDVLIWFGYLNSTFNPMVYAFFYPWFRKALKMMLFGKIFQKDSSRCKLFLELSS
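Test system – hTAAR1-expressing CHO RD-HGA16 cells, Gα16-coupled · Also added – β-PEA at EC80 concentration, post-compound challenge · Compound – 3 µM, single point · Incubation – dye loading 75 min at 37 °C, then 30 min room temperature · Measured by – Fluo-8 intracellular calcium dye fluorescence, real-time kinetic reads · Benchmarks – vehicle and agonist controls · Replicates – singlicate, one well per test compound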
NS3 helicase inh: inhibitors of HCV NS3 helicase, primary screen, biochemical, Cy5 molecular beacon fluorescence. AID 1800, 2009. Hepatitis C virus NS3 helicase. actives 0.56% (n = 290,000). inhibition, % at 10.9 µM. NS3 helicase DNA unwinding;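 active means inhibition above the mean of all tested compounds plus 3 SD, set per campaign, cut at about 35% in these data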;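 further: 0% = DMSO wells and 100% = thioflavine S control wells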
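assay system = NS3 helicase fragment of HCV | buffer or medium = MOPS pH 6.5, MgCl2, DTT, Tween20, BSA | timing = 60 min unwinding reaction at 25 °C after ATP addition | signal = Cy5 beacon fluorescence read at start and 1 h | read-out basis = % inhibition of unwinding | control set = low DMSO, high thioflavine S at 110 µM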
core dimer inh: inhibitors of HCV core protein dimerization, primary screen, biochemical, TR-FRET, high-throughput | TR-FRET GST/Flag-core106 dimerization, 1536-well | AID 1899, 2009 | actives 0.33% (n = 300,000) | inhibition, % at 5 µM;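 active means inhibition above the mean of all tested compounds plus 3 SD, set per screening campaign, cut at about 45% in these data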
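System: GST-tagged and Flag-tagged HCV core protein residues 1-106 / Input: core106 proteins, GST 13.5 nM and Flag 17 nM / Buffer or medium: KF-containing HEPES buffer, pH 7.45, DTT, CHAPS, BSA / Probe or stimulus: Eu-anti-GST and XL665-anti-Flag labelled anti-tag antibodies / Schedule: 4 h, 22.5 °C incubation / Technique: TR-FRET 671 and 617 nm emission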
rCAG binder: binders of r(CAG) RNA repeats, primary screen, biochemical, fluorescence; inhibition, % at 3 µM; actives 1.3% (n = 370,000); r(CAG) RNA repeat, TO-PRO-1 dye displacement fluorescence; AID 651821, 2012;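 active means inhibition above the plate cutoff, the mean of all test compounds on that plate plus 3 SD, cut at about 35% in these data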;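 further: 0% = DMSO alone and 100% = 100 µM mitoxantrone as full dye displacement; higher means more dye released from RNA so lower well fluorescence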
TAAR1 agonist: human TAAR1 agonists, primary screen, Fluo-8 calcium fluorescence, CHO RD-HGA16 cells. vehicle wells 0%, saturating PEA agonist 100%. activation, % at 3 µM. actives 0.99% (n = 360,000). AID 624467, 2012;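 active means activation above the mean activation of all test compounds in the run plus 3 SD, cut at about 38% in these data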
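Test system: RD-HGA16 (CHO) cells co-expressing Gα16 and hTAAR1 | Doses: Single dose, 3 µM | Schedule: 17-24 h seeding, 75 min 37 °C dye, 30 min RT | Evaluation: % activation from peak over basal fluorescence ratio, DMSO-to-PEA scaled | Technique: Kinetic Fluo-8 calcium fluorescence | Benchmarks: Low control DMSO, high control PEA (EC100)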
nonsel antag count: nonselective antagonists in TAAR1 counter-screen cells, counter-screen for hTAAR1 antagonist project, cell-based, fluorescence, calcium | shares compounds with TAAR1 antagonist | counterscreen cell line, antagonist mode | inhibition, % at 3 µM | actives 77% (n = 2,400); in the data active means inhibition above about 22%;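 further: CHO-Ga16 host cells stimulated with ATP at an EC80 level; 0% = agonist EC80 plus vehicle and 100% = vehicle without agonist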
TAAR1 ant conf: human TAAR1 antagonists, retest of hits, confirmation, cell-based, fluorescence. shares compounds with TAAR1 antagonist. TAAR1-expressing cells, fluorescence antagonist read-out. inhibition, % at 3 µM. actives 40% (n = 2,400). AID 651785, 2012; in the data active means inhibition above about 49%;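 further: CHO-Ga16 host cells challenged with agonist PEA near its EC80; 0% = agonist at EC80 plus vehicle and 100% = vehicle with no agonist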
Ga16 ag counter: calcium activation in Ga16-expressing cells, counter-screen for TAAR1 antagonist project, cell-based, fluorescence; shares compounds with TAAR1 antagonist; agonist counterscreen; activation, % at 3 µM; actives 18% (n = 2,400); in the data active means activation above about 12%;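 further: 0% = vehicle wells and 100% = saturating stimulus response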
TAAR1 ag count: TAAR1 activation by candidate antagonists – cell-based, fluorescence, counter-screen for TAAR1 antagonist project. AID 651955, 2012. actives 2% (n = 2,400). hTAAR1 cell line, agonist mode. activation, % at 3 µM. shares compounds with TAAR1 antagonist; in the data active means activation above about 37%;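 further: CHO cells stably expressing TAAR1 with calcium dye readout; 0% = DMSO vehicle and 100% = full agonist response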
* hit, by the source's call; . = no result given.

SMILES	TAAR1 antagonist	NS3 helicase inh	core dimer inh	rCAG binder	TAAR1 agonist	nonsel antag count	TAAR1 ant conf	Ga16 ag counter	TAAR1 ag count
COc1ccc(S[C@]2(C(=O)N3CCCC3)CC(=O)N(P(=O)(OC)OC)[C@@H]2c2ccc(OC)cc2)cc1	.	.	.	1.9	.	.	.	.	.
O=C(NC(c1ccc(-c2ccccc2)cc1)c1cnccn1)C1CCN(CCOc2ccc(F)cc2)CC1 (configuration not stated)	70.7*	.	.	3.6	33.8	38.6*	53.0*	16.4*	25.2
CCCCn1c(O)c(N=NC(=O)c2ccco2)c2ccccc21	52.0*	7.8	1.5	-1.5	11.6	15.0	36.6	6.9	13.3
C[C@H]1COc2cc(N3CCCC3)ccc2S(=O)(=O)N1C	.	.	.	-0.1	.	.	.	.	.
Cc1cccc(NC(=O)c2cc(-c3ccco3)nc3ccccc23)n1	54.9*	11.3	4.1	4.7	17.8	27.3*	49.9*	6.9	4.9
N#Cc1nc(COc2ccc(Cl)cc2)oc1NCc1ccc2c(c1)OCO2	50.0*	-3.5	12.1	-4.8	7.7	22.1*	17.2	-0.4	-0.6
CC(C)CC1C(=O)N(Cc2cn(CCC3OCCO3)nn2)CCS(=O)(=O)N1Cc1ccc(-c2ccccc2)cc1 (configuration not stated)	31.6	.	.	8.9	10.9	.	.	.	.
Cc1ccccc1C(=O)N1CCN(c2ccc(NC(=O)c3ccco3)cc2Cl)CC1	51.9*	-6.1	2.1	-3.8	19.7	22.6*	37.4	9.3	6.8
c1ccn(-c2ccc(-c3noc(CCc4ccncc4)n3)cc2)c1	.	.	.	2.7	.	.	.	.	.
CN(C1CCCCC1)S(=O)(=O)c1ccc(NC(=O)c2ccc(Br)o2)cc1	63.4*	-1.6	-9.0	0.4	14.8	22.7*	44.2	6.8	9.7
COc1ccc(CCNC(=O)c2ccc(-c3cccc([N+](=O)[O-])c3)o2)cc1OC	59.5*	-1.0	5.4	2.4	25.1	27.8*	45.9	14.5*	13.7
COc1ccc(-c2cc(C(=O)NCCCN3CCCC3=O)c3ccccc3n2)cc1	50.3*	.	1.8	-2.2	9.8	20.5	33.5	7.4	3.4
COc1ccccc1-c1ccc(OCCCN2CCC(C(O)(c3ccccc3)c3ccccc3)CC2)cc1	55.6*	.	.	5.4	32.3	42.3*	59.2*	15.5*	36.9
COc1ccc(CN2CN3Cc4ccccc4C3CS2(=O)=O)cc1 (configuration not stated)	.	.	.	6.1	.	.	.	.	.
CC1(c2nnnn2Cc2ccccc2)CCSCC(=O)N1Cc1cccs1 (configuration not stated)	.	.	.	2.5	.	.	.	.	.
COc1cc(-c2cc(C(=O)NCc3ccco3)c3ccccc3n2)cc(OC)c1OC	57.5*	-2.5	2.6	4.2	10.7	22.8*	41.6	8.1	6.9
O=C(NCCCN1CCOCC1)c1cc(S(=O)(=O)N2CCOCC2)c(Cl)cc1Cl	-15.5	.	.	0.1	13.1	.	.	.	.
O=C(Cc1c[nH]c2ccccc12)Nc1ccc(Nc2cccnc2)c(-c2ccc(-c3ccccc3)cc2F)c1	58.2*	.	.	18.2	7.0	32.9*	46.0	4.7	7.7
CC(C)N=c1scc(-c2ccco2)n1/N=C/c1ccc(O)c(O)c1	23.2	19.4	-1.9	19.8	14.6	.	.	.	.
Cc1ccc(Cn2cc(COC(=O)N3CCOCC3)nn2)cc1	.	.	.	0.3	.	.	.	.	.
COc1ccc(S[C@]2(C(=O)N3CCOCC3)CC(=O)N(c3ccc(C#N)cc3)[C@@H]2c2ccc(OC)cc2)cc1	.	.	.	6.7	.	.	.	.	.
COC(=O)[C@@]12CCCCC3=C1N(CCC3)C(=O)[C@H]2CC(=O)N1CCOCC1	.	.	.	0.3	.	.	.	.	.
O=C(Nc1ccccc1N1CCN(C(=O)c2ccccc2)CC1)c1ccc(Cl)cc1	54.9*	-1.7	2.6	-6.2	4.7	24.1*	46.3	5.4	0.9
Cc1nnc(SCC(=O)Nc2nsc(-c3ccc(C(C)(C)C)cc3)n2)s1	58.6*	2.5	0.7	0.0	2.4	31.7*	38.9	7.1	4.4
Cc1cc(F)ccc1S(=O)(=O)N1CCCOC1CNC(=O)C(=O)NCCc1c[nH]c2ccccc12 (configuration not stated)	33.5	-4.6	2.1	2.9	17.7	.	.	.	.
SMILES	TAAR1 antagonist	NS3 helicase inh	core dimer inh	rCAG binder	TAAR1 agonist	nonsel antag count	TAAR1 ant conf	Ga16 ag counter	TAAR1 ag count
CC1(C)S[C@@H]2[C@H](NC(=O)[C@H](N)c3ccc(O)cc3)C(=O)N2[C@H]1C(=O)O	-11.0	-0.8	-11.3	23.8	1.3	.	.	.	.
COc1ccc(C(=O)Oc2cccc(Nc3ncnc4ccccc34)c2)cc1OC	68.9*	-4.6	-2.9	-1.3	12.5	43.4*	53.6*	11.6*	4.9
O=C(CSc1nnc(-c2ccccc2)c(-c2ccccc2)n1)NCc1ccco1	-8.0	11.1	15.4	-0.7	13.2	.	.	.	.
Fc1ccccc1COc1ccc(Br)cc1CNCc1ccncc1	74.9*	-9.4	3.6	-0.7	13.0	40.5*	62.5*	11.5*	17.0
COc1ccc(CC(/C=C/c2ccc(F)cc2)c2ccccc2)cc1 (configuration not stated)	.	.	.	3.6	.	.	.	.	.
Cc1ccc(NC(=O)CN(Cc2ccco2)Cc2ccccc2O)cc1C	51.7*	-11.7	6.6	4.3	2.6	23.6*	44.8	4.8	7.1
O=C(COC(=O)c1cccc(N2C(=O)C3CC=CCC3C2=O)c1)c1ccccc1 (configuration not stated)	55.1*	-11.3	1.9	0.5	12.8	19.2	39.2	10.4	7.1
C=CCNC(=O)NC[C@@]1(C(=O)OC)CC(=O)N(C)[C@@H]1c1ccccc1	.	.	.	1.8	.	.	.	.	.
Cc1ccccc1-n1nnnc1SCc1csc(-c2ccccc2)n1	69.5*	-7.8	8.8	-2.3	16.2	28.0*	43.0	6.8	6.9
CCCCN(CCCC)C(=O)C1CC=CCC1C(=O)O (configuration not stated)	9.8	-14.2	-3.3	0.3	9.5	.	.	.	.
C=CCNC(=O)CN(C(=O)Cc1ccc(Cl)cc1)c1cccc(Br)c1	.	.	.	2.1	.	.	.	.	.

Source: PubChem
